The structures appear in SMILES notation.

For assay [1], the system named is PC-12. The assay is described as follows: Effective concentration to induce 50 % protection of rat PC12 cells from camptothecin-induced cell death. Type of assay: functional, cell-based. In a few lines:
(§1)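 PC12 cells grown in RPMI1640 with 10% horse serum and 5% fetal calf serum to 70–80% confluence, seeded at 2.2×10^4 cells/mL, grown 12 h. Pretreated 6 h with compound (100–400 nM, 0.4% DMSO final), then camptothecin 40 μM for 24 h. Live cells read by BCECF AM (5 μM, 45 min) fluorescence, ex 490/em 535 nm. EC25/EC50 from logit plot versus log concentration, n = 3.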

Assay [2] deals with PC-12. As to the kind of experiment: Effective concentration to induce 25 % protection of rat PC12 cells from camptothecin-induced cell death. It counts as functional. The method, boiled down:
as §1

A short description of assay [3]: Neuronal survival of cells in response to compound (100 nM) addition to etoposide (2.5 uM) to hippocampal neurons. Type of assay: functional, Rattus norvegicus, Hippocampus. In a few lines:
(§2)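 Primary hippocampal cultures from embryonic day 18 Sprague–Dawley rats, used at 9–10 days in Neurobasal/B-27 medium. Compound added 1 h before the DNA-damaging agent (camptothecin or etoposide); the agents were made as 500× DMSO stocks. Viable neurons (intact neurites, smooth round soma) were counted in premarked fields before treatment and 24 h after. Results are given as percent survival, mean ± SD.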

The nature of assay [4]: Neuronal survival of cells in response to compound (100 nM) addition to camptothecin (5 uM) to hippocampal neurons. Type of assay: functional, Rattus norvegicus, Hippocampus. In a few lines: as §2
The nature of assay [5]: Neuroprotective action against glutamate (20 uM) induced cell death in hippocampal neurons. It counts as functional, Rattus norvegicus, Hippocampus. The method, boiled down: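 E18 Sprague–Dawley rat hippocampal cultures (9–10 days old) were pretreated with compound (0.04 μM) 1 h before glutamate in Locke's medium; glutamate came from a fresh 200× saline stock. Viable neurons in premarked fields were counted before treatment and 24 h after insult onset, judged by neurite and soma morphology. Results are given as percent survival, mean ± SD.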

Assay [6] can be described thus: Neuronal survival of cells in response to compound (100 nM) addition to camptothecin (5 uM) to rat hippocampal neurons. It counts as functional, Hippocampus. In a few lines:
as §2

Assay [7] is described as follows: Neuronal survival of cells in response to compound (100 nM) addition to etoposide (2.5 uM) to rat hippocampal neurons. Type of assay: functional, Hippocampus. In a few lines:
as §2

For `Nc1nc2c(s1)CCCC2`, the EC50 (as a rule, the midpoint of the concentration-response curve) in the assay with PC-12 [1] was found to be 8750 nM. In addition, the EC25 (usually the concentration at which the effect reaches the 25% level) in the assay on PC-12 [2] was 855 nM.
`CCOC(=O)Cn1c2c(sc1=N)CCCC2` gave an EC50 with PC-12 [1] of 595 nM. Also, the EC25 in the assay with PC-12 [2] is 230 nM.
For `N=c1sc2c(n1CC(=O)c1ccc(Cl)cc1)CCCC2` the same measures were 190 nM and 120 nM.
In the assay on PC-12 [1], `COc1ccc(C(=O)Cn2c3c(sc2=N)CCCC3)cc1` gave an EC50 of 180 nM. For the same molecule, it took 150 nM to reach the 25% level in the assay with PC-12 [2] (EC25).
The molecule `COc1cccc(C(=O)Cn2c3c(sc2=N)CCCC3)c1` yielded an EC50 with PC-12 [1] of 420 nM. The molecule also returned a concentration for an effect of 25% (EC25) with PC-12 [2] of 340 nM.
`CCC(=O)Cn1c2c(oc1=N)CCCC2` had an EC50 with PC-12 [1] of 145 nM.
`COc1ccccc1C(=O)Cn1c2c(sc1=N)CCCC2` showed an EC50 in the assay with PC-12 [1] of 350 nM. In the assay with PC-12 [2], the 25% effect level (EC25) was put at 250 nM.
On to `Br.CCC(=O)Cn1c2c(sc1=N)CCCC2`, for which the Survival in assay [3] is listed as 71%; in assay [4], 65%; in assay [5] it was 43%. In the assay with PC-12 [1], this molecule came in with an EC50 of 570 nM. Moreover, in the assay with PC-12 [2], it took 410 nM to reach the 25% level (EC25).
In the assay with PC-12 [1], `Cc1ccc(C(=O)Cn2c3c(oc2=N)CCCC3)cc1` showed an EC50 of 70 nM. In the assay on PC-12 [2], it took 35 nM to reach the 25% level (EC25).
For `N=c1sc2c(n1CC(=O)c1ccc(-c3ccccc3)cc1)CCCC2` the same measures were 770 nM and 340 nM.
`N=c1sc2c(n1CC(=O)c1ccc(F)cc1)CCCC2`: the EC50 in the assay with PC-12 [1] was 380 nM. Besides, the EC25 in the assay with PC-12 [2] came to 300 nM.
Take `Br.Cc1ccc(C(=O)Cn2c3c(sc2=N)CC(C)CC3)cc1` (configuration not stated): the figures for the Survival in assay [6] and in assay [7] were 29% and 60%, respectively. The EC50 in the assay with PC-12 [1] is 305 nM. In the assay on PC-12 [2], this molecule showed an EC25 of 100 nM.
The molecule `N=c1sc2c(n1CC(=O)c1ccc([N+](=O)[O-])cc1)CCCC2` returned an EC50 in the assay on PC-12 [1] of 410 nM. Further, in the assay on PC-12 [2], the EC25 worked out at 230 nM.
Turning to `Br.N=c1sc2c(n1Cc1ccccc1)CCCC2`, the Survival was found to be 78% in assay [3], 61% in assay [4] and 43% in assay [5]. The same molecule displayed an EC50 with PC-12 [1] of 740 nM. This molecule displayed an EC25 in the assay with PC-12 [2] of 415 nM.
In the assay with PC-12 [1], `N=c1sc2c(n1CC(=O)c1ccccc1)CCCC2` gave an EC50 of 170 nM. In the assay with PC-12 [2], the 25% effect level (EC25) was put at 80 nM.
